This is an account of results in ChEMBL document CHEMBL1146298, “Identification of the benzodiazepines as a new class of antileishmanial agent” (Bioorg Med Chem Lett, 2007).

Calls of active or inactive are those of the source. The rule behind the calls is not given here.

In series [1] the test system is Leishmania donovani. As to the kind of experiment: Antileishmanial activity against antimony-sensitive Leishmania donovani 200016 promastigotes in bone marrow-derived macrophages assessed as parasite suppression at 100 ug/ml. The class given is functional. The method, boiled down:
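Fixed 72 h post-treatment and Giemsa-stained (10% v/v). Percent of 200 random cells infected was scored, and mean % suppression ± SE was taken against the control mean. Mann–Whitney U test vs control, p < 0.05 significant.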

Series [2] in a line: Toxicity against bone marrow-derived macrophages. It counts as cell-based. The note with it: human, macrophage.
Series [3] relates to Leishmania donovani. As to the kind of experiment: Antileishmanial activity against antimony-sensitive Leishmania donovani 200016 promastigotes in bone marrow-derived macrophages. To be noted: read-out: LD50 (the source's name). It counts as functional. The method, boiled down:
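After 72 h, cells fixed and stained with 10% v/v aqueous Giemsa; mean percentage of infected cells scored from 200 random cells. Mean percentage suppression ± SE computed against control mean; significance tested by Mann–Whitney U test, p < 0.05.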

Series [4] concerns Macrophage. Put plainly: Decrease in cellular glutathione levels in macrophages. To be noted: Homo sapiens. It counts as functional, cell-based.
Series [5] deals with Leishmania donovani. Put plainly: Antileishmanial activity against antimony-sensitive Leishmania donovani 200016 promastigotes in bone marrow-derived macrophages at 37 ug/ml. It counts as functional.

Regarding `O=C1N[C@H](Cc2ccccc2)C(=O)Nc2ccccc21`, in series [1], the Activity turned out to be 23%.

For `C[C@@H]1NC(=O)c2ccccc2NC1=O`, the Activity in series [1] was determined as 28%.

`CN1C(=O)CN(c2ccccc2)C(=O)c2ccccc21`: in series [1], the result was inactive.

As to `CN1C(=O)CN(C2CCCCC2)C(=O)c2ccccc21`, in series [1], the Activity worked out at 26.4%.

With `CCCN1CC(=O)N(C)c2ccccc2C1=O`, in series [1], the Activity amounted to 72%.

With `CCCCCCN1CC(=O)N(C)c2ccccc2C1=O`, the Activity entry in series [2] is given as “Toxic”. The outcome in series [1] was inactive.

With `O=C1Nc2ccccc2C(=O)N2CSC[C@@H]12`, the Activity entry in series [2] was “Toxic”; in series [1] it was 33%.

Take `O=C1c2ccccc2NC[C@@H]2CCCN12`: in series [1], the Activity is recorded as 70.6%.

Turning to `O=C1N[C@@H](Cc2ccc(O)cc2)C(=O)Nc2ccccc21`, in series [1], the Activity is given as 64.4%.

Consider `CN1C(=O)CN(CCc2ccccc2)C(=O)c2ccccc21`, for which the Activity in series [1] was 19.6%.

As to `CN1C(=O)CN(CC2CCCCC2)C(=O)c2cc(Cl)ccc21`, the LC50 in series [3] turned out to be 115 µM. Further, the result in series [4] was Active. The Activity in series [5] was found to be 73%; in series [1] it was 85%.

Regarding `CN1C(=O)CN(CC2CCCCC2)C(=O)c2ccccc21`, the Activity entry in series [2] is reported as “Toxic”. Also, in series [4], the outcome was Active. Further, in series [5], the result was inactive.

Turning to `c1ccc2c(c1)CN1CCC[C@@H]1CN2`, the Activity in series [1] turned out to be 67.8%.

Take `c1ccc2c(c1)CN1CCC[C@H]1CN2`: the Activity in series [1] came to 23%.

`O=C1c2ccccc2NC[C@H]2CCCN12`: the Activity in series [1] turned out to be 61.7%.

As for `COc1cccc(CN2CC(=O)N(C)c3ccccc3C2=O)c1`, the Activity in series [1] was 54.6%.

For the compound `O=C1Nc2ccccc2C(=O)N2Cc3ccccc3C[C@@H]12`, the Activity in series [1] is recorded as 25%.

With `CN1C(=O)CN(Cc2ccccc2)C(=O)c2ccccc21`, the Activity in series [1] was 51%.

For the compound `O=C1Nc2ccccc2C(=O)N2CCC[C@@H]12`, the Activity in series [1] came out at 70.3%.

With `CC(C)C[C@@H]1NC(=O)c2ccccc2NC1=O`, the outcome in series [1] was inactive.

On to `O=C1N[C@@H](Cc2ccccc2)C(=O)Nc2ccccc21`, for which the Activity in series [1] came to 53.5%.

`CN1C(=O)CN(CC2CC2)C(=O)c2ccccc21`: the outcome in series [1] was inactive.

`O=C1CNC(=O)c2ccccc2N1`: the Activity in series [1] was found to be 19%.

Take `O=C1Nc2ccccc2C(=O)N2CCC[C@H]12`: the Activity in series [1] is given as 85.4%.

As for `CN1CC(=O)N(C)c2ccccc2C1=O`, the result in series [1] was inactive.
